Drawing on ChEMBL document CHEMBL4673214, “Synthesis and antibacterial bioactivities of cationic deacetyl linezolid amphiphiles” (Eur J Med Chem, 2018), this text covers MIC and solubility for seven molecules.

As a reminder, the MIC is the lowest concentration found to suppress growth.

One series has as its system Staphylococcus aureus. Nature of the series: Antibacterial activity against Staphylococcus aureus ATCC 29213 assessed as reduction in bacterial growth incubated for 16 to 20 hrs by CLSI-based broth microdilution method. Type of series: functional. The note with it: time 16-20 hrs. In outline:
(§1)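 Broth microdilution following CLSI, in cation-adjusted Mueller-Hinton broth. Inoculum from a 4-6 h culture (~10^8 CFU/mL), diluted to ~10^6 CFU/mL. Water stocks were serially diluted in MHB (256 to 0.5 µg/mL) and mixed 1:1 with the inoculum. Plates ran 16-20 h at 37 °C. MIC was read visually. Each concentration was tested in duplicate, and the experiment was repeated at least twice.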
(In broth dilution the organism is exposed to a series of concentrations in liquid medium.)

Another series has as its system Enterococcus faecalis. Briefly: Antibacterial activity against Enterococcus faecalis ATCC 29212 assessed as reduction in bacterial growth incubated 16 to 20 hrs by CLSI-based broth microdilution method. Type of series: functional. The note with it: time 16-20 hrs. In outline: as §1
A further series relates to Escherichia coli. Nature of the series: Antibacterial activity against Escherichia coli ATCC 25922 assessed as reduction in bacterial growth incubated 16 to 20 hrs by CLSI-based broth microdilution method. The format is functional. To be noted: time 16-20 hrs. A digest of the protocol:
as §1

Series [1] is described as follows: Solubility of the compound in water at room temperature. The format is physicochemical. The note with it: buffer.
For a further series, the system named is Salmonella enterica. Nature of the series: Antibacterial activity against Salmonella enterica ATCC 8387 assessed as reduction in bacterial growth incubated for 16 to 20 hrs by CLSI-based broth microdilution method. The format is functional. The note with it: time 16-20 hrs. A digest of the protocol:
as §1

Take `CCCCCCCCC[N+](C)(C)CC(=O)NC[C@H]1CN(c2ccc(N3CCOCC3)c(F)c2)C(=O)O1.[Cl-]`: the MIC was 8 µg/mL in the series on Staphylococcus aureus, 16 µg/mL with Enterococcus faecalis, 32 µg/mL in the series on Escherichia coli and 32 µg/mL with Salmonella enterica. Moreover, in series [1], the solubility entry is recorded as “Soluble”.
On to `CCCCCCCCCCN(C[C@H]1CN(c2ccc(N3CCOCC3)c(F)c2)C(=O)O1)C(=O)[C@@H](N)CCCCN.Cl.Cl`, for which the MIC in the series on Staphylococcus aureus stood at 4 µg/mL; in the series with Enterococcus faecalis, 8 µg/mL; in the series with Escherichia coli, 32 µg/mL; with Salmonella enterica, 32 µg/mL. The solubility entry in series [1] was “Soluble”.
With `CCCCCCCCN(C[C@H]1CN(c2ccc(N3CCOCC3)c(F)c2)C(=O)O1)C(=O)[C@@H](N)CCCN=C(N)N.Cl.Cl.Cl`, the minimal inhibitory concentration (MIC) with Staphylococcus aureus is 16 µg/mL; with Enterococcus faecalis, 32 µg/mL; in the series with Escherichia coli, > 128 µg/mL; in the series on Salmonella enterica, > 128 µg/mL. Besides, the solubility result in series [1] was “Soluble”.
`CCCCCCCCN(C[C@H]1CN(c2ccc(N3CCOCC3)c(F)c2)C(=O)O1)C(=O)[C@@H](N)CCCCN.Cl.Cl`: the MIC with Staphylococcus aureus was determined as 32 µg/mL; in the series on Enterococcus faecalis, 64 µg/mL; with Escherichia coli, 128 µg/mL; in the series on Salmonella enterica, 128 µg/mL. Moreover, the solubility entry in series [1] is recorded as “Soluble”.
Regarding `CCCCCCCC[N+](C)(C)CC(=O)NC[C@H]1CN(c2ccc(N3CCOCC3)c(F)c2)C(=O)O1.[Cl-]`, the minimum inhibitory concentration (MIC) in the series with Staphylococcus aureus is 128 µg/mL; in the series with Enterococcus faecalis, 64 µg/mL; with Escherichia coli, 128 µg/mL; in the series on Salmonella enterica it was 128 µg/mL. For the same molecule, in series [1], the solubility entry is recorded as “Soluble”.
Regarding `CCCCCCCCCCN(C[C@H]1CN(c2ccc(N3CCOCC3)c(F)c2)C(=O)O1)C(=O)[C@@H](N)CCCN=C(N)N.Cl.Cl.Cl`, the MIC with Staphylococcus aureus stood at 8 µg/mL; in the series on Enterococcus faecalis it was 8 µg/mL; with Escherichia coli, 16 µg/mL; with Salmonella enterica it was 32 µg/mL. For the same molecule, in series [1], the solubility entry was “Soluble”.
`CCCCCCCN(C[C@H]1CN(c2ccc(N3CCOCC3)c(F)c2)C(=O)O1)C(=O)[C@@H](N)CCCN=C(N)N.Cl.Cl.Cl`: the MIC with Staphylococcus aureus was 64 µg/mL; in the series on Enterococcus faecalis, 128 µg/mL; in the series on Escherichia coli it was 128 µg/mL; with Salmonella enterica, > 128 µg/mL. In series [1], the solubility entry is on record as “Soluble”.
